Data taken from ChEMBL document CHEMBL1157793, “Synthesis and antitumor activity of 1,5-disubstituted 1,2,4-triazoles as cis-restricted combretastatin analogues” (J Med Chem, 2010).
Activity calls are given as the source filed them. The calls are words filed in the database; no cut-off is given here.

Key:
Jurkat [1] = assay: Induction of apoptosis in human Jurkat cells assessed as increase in ROS production at 50 nM by HE staining based flow cytometry; format: functional, cell-based; settings: TDE = time-dependent effect
Outline: (§1)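 After 24, 48, 72 h with 50 nM compound, Jurkat cells resuspended in HBSS with 2.5 µM HE or 0.1 µM H2DCFDA, 30 min at 37 °C, washed, and read by flow cytometry (excitation 488 nm; emission 585 nm HE, 530 nm DCF). Mean ± SEM of three independent experiments.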

Jurkat [2] = assay: Induction of apoptosis in human Jurkat cells assessed as increase in annexin-V positive cells after 24 to 72 hrs by annexin-V-FITC and propidium iodide staining based flow cytometry; format: functional, cell-based
MCF7 = assay: Antiproliferative activity against human MCF7 cells after 72 hrs by MTT assay; format: functional, cell-based; settings: MCF7, 72 h
HUVEC [3] = assay: Induction of apoptosis in HUVEC expressing GFP assessed as formation of membrane blebs at 0.5 uM to 10 uM after 30 mins by confocal microscopy; settings: Homo sapiens
Jurkat [4] = assay: Induction of apoptosis in human Jurkat cells assessed as depolarization of mitochondrial membrane potential measured as annexin-V positive cells at 50 nM after 72 hrs by annexin-V-FITC and propidium iodide staining based flow cytometry (reference value: 3.0%); format: functional
Jurkat [5] = assay: Cell cycle arrest in human Jurkat cells assessed as accumulation of cells at SubG1 phase at 7 to 250 nM after 24 hrs by propidium iodide staining-based flow cytometry; format: functional
Outline: (§2)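 5×10^5 exponentially growing cells treated with compound (7–250 nM range for 24 h; 30 nM for 24 and 48 h), collected, fixed in ice-cold 70% ethanol, lysed with buffer containing RNase A and 0.1% Triton X-100, PI-stained, and DNA content analysed by flow cytometry; phase distribution from DNA histograms. Mean ± SEM of three independent experiments.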

HeLa [6] = assay: Cell cycle arrest in human HeLa cells assessed as decrease in accumulation of cells at S phase at 7 to 250 nM after 24 hrs by propidium iodide staining-based flow cytometry; format: functional; outline: as §2
Jurkat [7] = assay: Induction of apoptosis in human Jurkat cells assessed as increase in PARP cleavage at 50 nM after 24 hrs by immunoblot method; format: functional, cell-based
Outline: (§3)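 Jurkat cells given 50 nM compound for varying times, washed in cold PBS, lysed on ice 30 min, cleared at 15000g, 4 °C; 20 µg protein run on 7.5–15% SDS-PAGE, blotted to PVDF, probed 2 h at room temperature with rabbit anti-PARP or anti-Bcl-2 (1:1000), peroxidase secondary, ECL detection; β-actin reprobe as loading control.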

Jurkat [8] = assay: Induction of apoptosis in human Jurkat cells assessed as increase in ROS production at 50 nM by H2DCFDA staining based flow cytometry; format: functional, cell-based; settings: TDE = time-dependent effect; outline: as §1
A549 = assay: Antiproliferative activity against human A549 cells after 72 hrs by MTT assay; format: functional, cell-based; settings: A549, 72 h
Jurkat [9] = assay: Antiproliferative activity against human Jurkat cells after 72 hrs by MTT assay; format: functional, cell-based
Outline: (§4)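 Cells seeded at 8×10^3 per well (Jurkat, HL-60, K562 in RPMI-1640; MCF7, A549, HeLa in DMEM; all with 10% FBS, penicillin/streptomycin), incubated 18 h at 37 °C, 5% CO2, then exposed to compound at varying concentrations in complete medium for 72 h.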

Gallus gallus = species: Gallus gallus; assay: Inhibition of vascular sprouts in chick embryo aorta assessed as vascular disruption at 10 uM after 30 mins by microscopy; format: functional, tissue-based
Outline: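 Aortic arches from day-14 chick embryos sliced, embedded in Matrigel with complete medium; endothelial sprouts formed over 24–48 h. Compound added at various concentrations and vascular channels imaged before and 30 min after addition.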

HeLa [10] = assay: Antiproliferative activity against human HeLa cells after 72 hrs by MTT assay; format: functional, cell-based
Bos taurus [11] = species: Bos taurus; assay: Ratio of IC50 for comberestastatin-A4 to IC50 for drug for inhibition of bovine brain tubulin polymerization after 20 mins by turbidimetry
HL-60 = assay: Antiproliferative activity against human HL60 cells after 72 hrs by MTT assay; format: functional, cell-based; settings: HL-60, 72 h
Bos taurus [12] = species: Bos taurus; assay: Displacement of [3H]colchicine from bovine tubulin at 1 uM
Outline: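 [3H]Colchicine binding inhibition measured with reaction mixtures of 1 µM tubulin, 5 µM [3H]colchicine and 1 µM test compound.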

HeLa [13] = assay: Cell cycle arrest in human HeLa cells assessed as decrease in accumulation of cells at G1 phase at 7 to 250 nM after 24 hrs by propidium iodide staining-based flow cytometry; format: functional; outline: as §2
Jurkat [14] = assay: Cell cycle arrest in human Jurkat cells by accumulation of cells at G2/M phase at 7 to 250 nM after by propidium iodide staining-based flow cytometry; format: functional; settings: TDE = time-dependent effect; outline: as §2
Jurkat [15] = assay: Induction of apoptosis in human Jurkat cells assessed as decrease in Bcl2 expression at 50 nM after 24 to 72 hrs by immunoblot method; format: functional, cell-based; outline: as §3
Jurkat [16] = assay: Cell cycle arrest in human Jurkat cells assessed as increase in accumulation of cells at G2/M phase at 7 to 250 nM after 24 hrs by propidium iodide staining-based flow cytometry; format: functional; outline: as §2
HeLa [17] = assay: Cell cycle arrest in human HeLa cells assessed as increase in accumulation of cells at G2/M phase after 24 hrs by propidium iodide staining-based flow cytometry; format: functional; outline: as §2
Jurkat [18] = assay: Induction of apoptosis in human Jurkat cells assessed as depolarization of mitochondrial membrane potential measured as annexin-V positive cells at 50 nM after 24 hrs by annexin-V-FITC and propidium iodide staining based flow cytometry (reference value: 3.0%); format: functional
Jurkat [19] = assay: Induction of apoptosis in human Jurkat cells assessed as depolarization of mitochondrial membrane potential measured as annexin-V positive cells at 50 nM after 48 hrs by annexin-V-FITC and propidium iodide staining based flow cytometry (reference value: 3.0%); format: functional
[20] = Inhibition of bovine brain tubulin polymerization after 20 mins by turbidimetry; parameters: species or system Bos taurus
Outline: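 Bovine brain tubulin (10 µM) preincubated with varying compound concentrations in glutamate buffer at 30 °C, chilled to 0 °C, 0.4 mM GTP added, then warmed to 30 °C in spectrophotometer; assembly followed by turbidity at 350 nm.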

HUVEC [21] = assay: Induction of apoptosis in HUVEC expressing GFP assessed as decrease in GFP-positive cell area at 0.5 uM to 10 uM after 30 mins by confocal microscopy; parameters: scale not given: the % may be the effect or the level left
Jurkat [22] = assay: Induction of apoptosis in human Jurkat cells assessed as activation of caspase-3 at 50 nM by flow cytometry; format: functional, cell-based; settings: TDE = time-dependent effect
Outline: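 Jurkat cells exposed to 50 nM compound for 24, 48 and 72 h, fixed in Cytofix buffer 20 min, washed in Perm/Wash, stained 30 min with FITC-conjugated anti-human active caspase-3 fragment antibody; percentage of positive cells by flow cytometry, mean ± SEM of three experiments.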

HeLa [23] = assay: Cell cycle arrest in human HeLa cells by accumulation of cells at G2/M phase at 30 nM after 48 hrs by propidium iodide staining-based flow cytometry (reference value: 12%)
K562 = assay: Antiproliferative activity against human K562 cells after 72 hrs by MTT assay; format: functional, cell-based; settings: K562, 72 h; outline: as §4

IC50 (MCF7) [nM]	IC50 (A549) [nM]	IC50 (Jurkat [9]) [nM]	IC50 (HeLa [10]) [nM]	IC50 (HL-60) [nM]	Activity (Bos taurus [12]) [%]	SMILES	Activity (Jurkat [1])	Activity (Jurkat [2])	Activity (Jurkat [4])	Activity (Jurkat [5])	Activity (HeLa [6])	Activity (Jurkat [7])	Activity (Jurkat [8])	Activity (HeLa [13])	Activity (Jurkat [14])	Activity (Jurkat [15])	Activity (Jurkat [16])	Activity (HeLa [17])	Activity (Jurkat [18])	Activity (Jurkat [19])	also measured
50	100	5	15	20	86	CCOc1ccc(-c2ncnn2-c2cc(OC)c(OC)c(OC)c2)cc1	tde	Active	44.5%	Active	Active	Active	tde	Active	tde	Active	Active	Dose-dependent effect	14.4%	28.4%	Activity (HUVEC [3]): Active; Activity (Gallus gallus): Active; Ratio IC50 (Bos taurus [11]): 2; IC50 [20]: 760 nM; Activity (HUVEC [21]): 30%; Activity (Jurkat [22]): tde; Activity (HeLa [23]): 70%
17	10	3	6	3	75	CCOc1ccc(-c2ncnn2-c2cc(OC)c(OC)c(OC)c2)cc1Cl	tde	Active	Active	Active	Active	Active	tde	Active	tde	Active	Active	Dose-dependent effect	Active	Active	IC50 (K562): 20 nM; IC50 [20]: 1500 nM; Activity (Jurkat [22]): tde; Activity (HeLa [23]): 70%
